The text below walks through data of paper PMC4104500 (Biochemistry, 2013).

In experiment [1] the target is Human wild type CIB1 (calcium and integrin binding protein 1) (human) (UniProt Q99828). Description: ITC. For orientation: In ITC the heat of successive injections is recorded.
In a further experiment the target is T1, CIB1 (Homo sapiens, UniProt Q99828).
T1 sequence (Q99828 1-191): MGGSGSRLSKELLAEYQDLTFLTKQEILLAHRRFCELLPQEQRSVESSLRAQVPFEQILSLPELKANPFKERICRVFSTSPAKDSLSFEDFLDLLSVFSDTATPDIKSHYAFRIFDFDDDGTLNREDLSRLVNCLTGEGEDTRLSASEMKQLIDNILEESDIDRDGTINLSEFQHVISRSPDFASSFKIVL
The experiment can be described thus: Isothermal titration calorimetry. It counts as binding. The method, boiled down:
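Recombinant CIB1 from E. coli BL21(DE3), His tag removed by TEV, dialyzed into 50 mM HEPES pH 7.4, 150 mM NaCl, 0.1 mM CaCl₂ unless otherwise noted, at 100 µM in cell. Peptides (0.8–1 mM, same buffer) injected as 10 µL every 300 s at 15 °C or 26 °C. Dilution heats taken from post-saturation injections; one-site fit; TΔS and ΔG calculated.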

Experiment [2] has as its target T2, Human wild type CIB1 (calcium and integrin binding protein 1) (human, UniProt Q99828 1-191).
T2 sequence (looked up): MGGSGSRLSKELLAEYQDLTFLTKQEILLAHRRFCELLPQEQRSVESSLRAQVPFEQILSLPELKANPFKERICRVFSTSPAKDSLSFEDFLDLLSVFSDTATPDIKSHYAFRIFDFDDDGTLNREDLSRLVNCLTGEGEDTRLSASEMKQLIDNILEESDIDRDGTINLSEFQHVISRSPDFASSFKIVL
The experiment can be described thus: ITC.

In experiment [3] the target is T2, Human wild type CIB1 (calcium and …). The experiment can be described thus: pull-down.
[4] abbreviates: ITC buffer without any NaCl, calculated value.

On to “integrin α4 cytoplasmic tail (CT) peptide”, for which the dH in experiment [1] was determined as 7.82 kcal/mol.
For “αIIb: synthetic cytoplasmic tail (CT) peptide of integrin αIIb; sequence in Table S1”, the TΔS in the experiment with CIB1 (ITC buffer with 150 mM NaCl, calculated from ΔG = ΔH − TΔS) is 4.09 kcal/mol; with CIB1 (setting [4]) it was -0.574 kcal/mol. The ΔG in the experiment with CIB1 (ITC buffer with 150 mM NaCl, calculated from ΔG = −RT ln Ka) was -7.98 kcal/mol; with CIB1 (setting [4]), -7.58 kcal/mol.

B1: integrin αL cytoplasmic tail (CT) peptide (peptide)
chain: IFIVLYKVGFFKRNLKEKMEAGRGVPNGIPAEDSEQLASGQEAGDPGCLKPLHEKDSESGGGKD
As to B1, in experiment [2], the Kd (commonly the equilibrium constant for the complex coming apart) came out at 3.2 µM; the dH worked out at 1.96 kcal/mol; the stoichiometry N (as a rule, the number of molecules, sites or subunits per partner or assembly) worked out at 1.1.
The corresponding values for IILLLWKCGFFKRARTRALYEAKRQKAEMKSQPSETERLTDDY [integrin α3 cytoplasmic tail (CT) peptide] are 5.1 µM, 1 kcal/mol and 1.
The corresponding values for LVFVMYRMGFFKRVRPPQEEQEREQLQPHENGEGNSET [integrin αV cytoplasmic tail (CT) peptide, wild type] are 4.3 µM, 1.74 kcal/mol and 0.9.
LVFVMYRMGFFKRVRPPQEEQEREQLQPHENGEGNSET (domain or fragment, human, UniProt P06756 1011-1048, looked up) [MBP-αV cytoplasmic tail fusion protein]: the binding result in experiment [3] is “binds”.
As for LIYILYKLGFFKRSLPYGTAMEKAQLKPPATSDA [integrin α5 cytoplasmic tail (CT) peptide], in experiment [2], the Kd was 6.9 µM, the dH was found to be 5.11 kcal/mol and the “stoichiometry N” value came out at 0.9.
Regarding LVLAMWKVGFFKRNRPPLEEDDEEGE (domain or fragment, human, UniProt P08514 1014-1039, looked up) [MBP-αIIb cytoplasmic tail fusion protein], the binding result in experiment [3] was “binds”.
